Activity calls are given as the source filed them. No cut-off for these calls is given here.
Assays:
MDA-MB-231 [1] = test: Induction of apoptosis in human MDA-MB-231 cells assessed as decrease in Bcl2 protein level at 10 uM after 48 hrs by Western blotting; type: functional, cell-based
Method in brief: (§1)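 MDA-MB-231 cells were treated with vehicle or 10 µM compound for 48 h (and 72 h). Lysates were cleared and protein measured by BCA. Equal protein was run on 10% SDS–PAGE and transferred to PVDF, blocked in 5% milk overnight, and probed 2 h with anti-Bcl-2, Bax or PARP. HRP secondary was applied for 1 h, with ECL detection.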

MDA-MB-231 [2] = test: Antiproliferative activity against estrogen receptor-deficient human MDA-MB-231 cells after 48 hrs by WST-1 assay; type: functional, cell-based; conditions: MDA-MB-231, 48 h
Method in brief: (§2)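 Cells seeded at 3000/well in DMEM with 10% FBS and left 24 h. Compounds in DMSO were serially diluted in medium (1–100 µM) and added in triplicate. WST-1 was read 48 h after addition: 2–3 h incubation, absorbance at 450 nm with 630 nm reference. IC50 interpolated from log concentration versus fraction surviving; mean (SEM) of triplicate experiments.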

MCF7 [3] = test: Cell cycle arrest in human MCF7 cells assessed as accumulation at G2/M phase at 5 to 10 uM after 16 to 40 hrs using propidium iodide staining by flow cytometry; type: functional, cell-based
Method in brief: (§3)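 Asynchronous cells were treated with 5 or 10 µM compound or DMSO for 24 h (also 16 and 40 h). They were trypsinized, washed in PBS and fixed/permeabilized in 70% ethanol. Staining was with RNase and propidium iodide for 30 min in the dark at room temperature, followed by flow cytometry. Phase percentages are given minus DMSO control; mean of triplicates.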

MDA-MB-231 [4] = test: Induction of apoptosis in human MDA-MB-231 cells assessed as reduction of cdc2 phosphorylation at T161 catalytic site at 10 uM by Western blot analysis; type: functional, cell-based; conditions: TDE = time-dependent effect
Method in brief: (§4)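 MDA-MB-231 cells were treated with 10 µM compound for 1, 3, 6, 12 and 24 h and lysed. Equal protein was resolved by 10% SDS–PAGE and immunoblotted for phospho-cdc2 (T161, Y15), cdc2 and cyclin B, with actin as loading standard and ECL detection.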

MCF7 [5] = test: Cell cycle arrest in human MCF7 cells assessed as accumulation at sub G1 phase at 5 to 10 uM after 24 hrs using propidium iodide staining by flow cytometry; type: functional, cell-based; method in brief: as §3
MCF7 [6] = test: Cell cycle arrest in human MCF7 cells assessed as accumulation at G2/M phase at 5 to 10 uM after 24 hrs using propidium iodide staining by flow cytometry; type: functional, cell-based; method in brief: as §3
[7] = biological target: Cyclin-dependent kinase 5/CDK5 activator 1 (Homo sapiens) (UniProt Q00535+Q15078); conditions: at 0.1 µM
Cyclin-dependent kinase 5/CDK5 activator 1 (Homo sapiens), sequence (Q00535 whole entry): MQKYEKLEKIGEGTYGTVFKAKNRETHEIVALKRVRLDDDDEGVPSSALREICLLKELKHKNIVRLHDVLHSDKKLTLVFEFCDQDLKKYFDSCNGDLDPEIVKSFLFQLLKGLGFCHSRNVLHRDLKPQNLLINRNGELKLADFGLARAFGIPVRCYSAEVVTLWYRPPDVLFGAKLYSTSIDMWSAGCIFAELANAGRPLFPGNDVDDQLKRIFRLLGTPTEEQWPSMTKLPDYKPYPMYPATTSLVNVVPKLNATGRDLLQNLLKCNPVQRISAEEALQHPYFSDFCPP
Cyclin-dependent kinase 5/CDK5 activator 1 (Homo sapiens), sequence (Q15078 99-307 partner limits assumed): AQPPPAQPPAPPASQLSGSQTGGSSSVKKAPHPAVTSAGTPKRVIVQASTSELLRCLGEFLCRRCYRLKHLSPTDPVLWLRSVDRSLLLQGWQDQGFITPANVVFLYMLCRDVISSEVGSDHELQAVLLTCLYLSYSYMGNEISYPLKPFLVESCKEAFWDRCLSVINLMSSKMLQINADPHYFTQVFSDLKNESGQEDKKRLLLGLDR

MDA-MB-231 [8] = test: Induction of apoptosis in human MDA-MB-231 cells assessed as decrease in caspase 7 protein level at 10 uM after 48 hrs by Western blotting; type: functional, cell-based
MDA-MB-231 [9] = test: Induction of apoptosis in human MDA-MB-231 cells assessed as decrease in cell number at 10 uM after 48 hrs using propidium iodide staining by confocal microscopic analysis; type: functional, cell-based
[10] = biological target: Cyclin-dependent kinase 7/ cyclin H (Homo sapiens) (UniProt P51946+P50613); test: Inhibition of human CDK7/cyclinH/MAT1 at 0.1 uM after 40 mins relative to control; type: protein-complex assay
Method in brief: (§5)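 Radiometric screen at 100 nM compound against purified human CDK/cyclin (5–10 mU). Incubation 40 min at room temperature, stopped with phosphoric acid. Read by filtermat scintillation. Activity expressed as % of control, N = 2.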

MCF7 [11] = test: Antiproliferative activity against human MCF7 cells expressing estrogen receptor after 72 hrs by WST-1 assay; type: functional, cell-based; conditions: MCF7, 72 h
Method in brief: (§6)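 MCF-7 and its P-glycoprotein-overexpressing MDR subline CL 10.3 were grown in DMEM with 10% heat-inactivated FBS. Compounds in DMSO were serially diluted in medium and given to cells for 72 h. Read-out was WST-1 reduction (450 nm, 630 nm reference). IC50 interpolated from log concentration versus fraction surviving; mean (SEM) of triplicates. Ratio is CL 10.3 IC50 over MCF-7 IC50.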

MDA-MB-231 [12] = test: Cell cycle arrest in human MDA-MB-231 cells assessed as accumulation at G2/M phase treated at 5 uM for 24 hrs measured after drug washout following 48 hrs growth recovery using propidium iodide staining by flow cytometry; type: functional, cell-based
Method in brief: (§7)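 Exponentially growing cells exposed 24 h, then held a further 48 h in compound-free medium. Cells trypsinized, pelleted, PBS-washed, permeabilized in 70% ethanol, stained 30 min in the dark at room temperature with PI plus RNase, and analysed by flow cytometry. Phase percentages given after subtracting untreated control. Mean of triplicate experiments.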

[13] = biological target: CDK3/cyclin E (Homo sapiens) (UniProt P24864+O96020+Q00526); test: Inhibition of human CDK3/cyclin E at 0.1 uM after 40 mins relative to control; type: protein-complex assay; method in brief: as §5
CDK3/cyclin E (Homo sapiens), sequence (O96020 whole entry, looked up): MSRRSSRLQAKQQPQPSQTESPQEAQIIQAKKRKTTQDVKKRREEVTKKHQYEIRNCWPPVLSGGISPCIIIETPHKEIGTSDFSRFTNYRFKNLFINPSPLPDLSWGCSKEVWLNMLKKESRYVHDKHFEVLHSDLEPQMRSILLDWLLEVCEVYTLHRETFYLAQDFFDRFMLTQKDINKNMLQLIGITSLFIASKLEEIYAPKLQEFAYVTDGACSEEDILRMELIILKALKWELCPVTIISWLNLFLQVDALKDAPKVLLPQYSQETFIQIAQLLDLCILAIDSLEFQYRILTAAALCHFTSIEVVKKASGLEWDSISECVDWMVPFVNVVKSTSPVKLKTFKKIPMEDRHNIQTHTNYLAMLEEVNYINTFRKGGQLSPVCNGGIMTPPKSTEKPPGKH
CDK3/cyclin E (Homo sapiens), sequence (P24864 whole entry, looked up): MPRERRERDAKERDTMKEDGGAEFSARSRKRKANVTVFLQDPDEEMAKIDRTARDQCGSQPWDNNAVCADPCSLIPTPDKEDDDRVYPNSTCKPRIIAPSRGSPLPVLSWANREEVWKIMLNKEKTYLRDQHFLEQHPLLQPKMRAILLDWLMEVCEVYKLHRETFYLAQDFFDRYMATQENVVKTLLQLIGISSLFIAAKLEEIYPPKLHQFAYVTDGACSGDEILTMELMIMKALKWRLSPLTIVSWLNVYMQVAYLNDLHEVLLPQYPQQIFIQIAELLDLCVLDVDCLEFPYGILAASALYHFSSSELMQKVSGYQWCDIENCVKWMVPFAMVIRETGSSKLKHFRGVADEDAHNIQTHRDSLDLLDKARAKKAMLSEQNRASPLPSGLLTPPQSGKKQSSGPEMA
CDK3/cyclin E (Homo sapiens), sequence (Q00526 whole entry, looked up): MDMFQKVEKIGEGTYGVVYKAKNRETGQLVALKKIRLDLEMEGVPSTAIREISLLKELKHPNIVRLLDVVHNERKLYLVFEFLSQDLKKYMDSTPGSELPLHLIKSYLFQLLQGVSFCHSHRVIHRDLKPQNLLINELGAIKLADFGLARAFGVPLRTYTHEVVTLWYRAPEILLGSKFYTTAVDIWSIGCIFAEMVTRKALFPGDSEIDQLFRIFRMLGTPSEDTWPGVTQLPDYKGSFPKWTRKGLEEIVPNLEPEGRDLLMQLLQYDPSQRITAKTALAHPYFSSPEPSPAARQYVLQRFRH

[14] = Antiproliferative activity against human CL 10.3 cells expressing p-glycoprotein after 72 hrs by WST-1 assay; type: functional, cell-based; method in brief: as §6
MCF7 [15] = test: Induction of apoptosis in human MCF7 cells assessed as viable cells at 10 uM after 24 hrs using annexinV-propidium iodide staining by flow cytometry (reference value: 70.32%); type: functional; conditions: MCF7, 24 h, read-out: Activity
MDA-MB-231 [16] = test: Cell cycle arrest in human MDA-MB-231 cells assessed as accumulation at G2/M phase at 5 to 10 uM after 16 to 40 hrs using propidium iodide staining by flow cytometry; type: functional, cell-based; method in brief: as §3
MDA-MB-231 [17] = test: Drug uptake in human MDA-MB-231 cell cytoplasm at 10 uM after 3 to 24 hrs using propidium iodide staining by two-photon confocal microscopy; type: ADME, cell-based; conditions: mda-mb-231, 10 µM
MCF7 [18] = test: Drug uptake in human MCF7 cell cytoplasm at 10 uM after 1 hr using propidium iodide staining by two-photon confocal microscopy; type: ADME, cell-based; conditions: mcf7, 1 h
Method in brief: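 Cells (5 × 10^5) were treated with 10 µM compound for 1 h, PBS-washed and fixed in 4% formaldehyde. Nuclei were stained with propidium iodide for 5 min before mounting. Imaging used two-photon confocal microscopy, 63× oil, excitation 720 nm, emission 480–520 nm, with DIC for morphology.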

MDA-MB-231 [19] = test: Cell cycle arrest in human MDA-MB-231 cells assessed as accumulation at G2/M phase treated at 10 uM for 24 hrs measured after drug washout following 48 hrs growth recovery using propidium iodide staining by flow cytometry; type: functional, cell-based; method in brief: as §7
MCF7 [20] = test: Ratio of IC50 for human CL 10.3 cells expressing p-glycoprotein to IC50 for human MCF7 cells; type: functional; method in brief: as §6
MDA-MB-231 [21] = test: Induction of apoptosis in human MDA-MB-231 cells assessed as reduction of cdc2 phosphorylation at Y15 regulatory site at 10 uM by Western blot analysis; type: functional, cell-based; conditions: TDE = time-dependent effect; method in brief: as §4
MDA-MB-231 [22] = test: Induction of apoptosis in human MDA-MB-231 cells assessed as decrease in caspase 3 protein level at 10 uM after 48 hrs by Western blotting; type: functional, cell-based
MCF7 [23] = test: Drug uptake in human MCF7 cell cytoplasm at 10 uM after 3 to 24 hrs using propidium iodide staining by two-photon confocal microscopy; type: ADME, cell-based; conditions: mcf7, 10 µM
MDA-MB-231 [24] = test: Induction of apoptosis in human MDA-MB-231 cells assessed as increase in Bax protein level at 10 uM after 48 hrs by Western blotting; type: functional, cell-based; method in brief: as §1
MCF7 [25] = test: Antiproliferative activity against human MCF7 cells expressing estrogen receptor after 48 hrs by WST-1 assay; type: functional, cell-based; conditions: MCF7, 48 h; method in brief: as §2

## CC(C)[C@H](CO)Nc1nc(Nc2ccc(C(=O)NCCNS(=O)(=O)c3cccc4c(N(C)C)cccc34)c(Cl)c2)c2ncn(C(C)C)c2n1
MDA-MB-231 [1]
  Activity: Active
MDA-MB-231 [2]
  IC50: 4.06 µM
MCF7 [3]
  Activity: Active
MDA-MB-231 [4]
  inhibition: tde
MCF7 [5]
  Activity: Active
MCF7 [6]
  Activity: Active
[7]
  inhibition: 66%
MDA-MB-231 [8]
  Activity: Active
MDA-MB-231 [9]
  Activity: Active
[10]
  inhibition: 69%
MCF7 [11]
  IC50: 4.5 µM
MDA-MB-231 [12]
  Activity: Active
[13]
  inhibition: 65%
[14]
  IC50: 44.1 µM
MCF7 [15]
  viability at 10 µM: 48.9%
MDA-MB-231 [16]
  Activity: Active
MDA-MB-231 [17]
  Activity: Active
MCF7 [18]
  Activity: Active
MDA-MB-231 [19]
  Activity: Active
MCF7 [20]
  Ratio IC50: 9.8
MDA-MB-231 [21]
  inhibition: tde
MDA-MB-231 [22]
  Activity: Active
MCF7 [23]
  Activity: Active
MDA-MB-231 [24]
  Activity: Active
MCF7 [25]
  IC50: 10 µM

— ChEMBL document CHEMBL1765024, “Fluorescent cyclin-dependent kinase inhibitors block the proliferation of human breast cancer cells” (Bioorg Med Chem, 2011)
